# Data from ChEMBL document CHEMBL3868583, “6-Aryl substituted 4-(4-cyanomethyl) phenylamino quinazolines as a new class of isoform-selective PI3K-alpha inhibitors” (Eur J Med Chem, 2016).
# What was measured:
# [1] = test system: Mus musculus; test: Toxicity in Swiss mouse implanted with Swiss mouse EAC cells assessed as mortality at 70 mg/kg, ip administered for 1 to 9 days measured on day 12; format: organism-based, Ehrlich; details: in vivo
# Method in brief: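 1×10^7 EAC cells injected intraperitoneally into Swiss mice on day 0. Mice randomized next day: treated groups n=7, saline control n=10 (0.2 ml i.p.). Dosing i.p. days 1–9. Sacrifice on day 12; ascitic fluid collected from the peritoneal cavity. % tumor growth inhibition from total tumor cell count versus control. Body weight and mortality tracked.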
# [2] = target: Phosphatidylinositol 4,5-bisphosphate 3-kinase catalytic subunit beta isoform (Homo sapiens, UniProt P42338); test: Inhibition of PI3Kbeta (unknown origin) using diC8 PIP2 as substrate up to 20 uM after 60 mins by ADP-glo assay
# Chain of Phosphatidylinositol 4,5-bisphosphate 3-kinase catalytic subunit beta isoform (P42338 whole entry, looked up, canonical isoform): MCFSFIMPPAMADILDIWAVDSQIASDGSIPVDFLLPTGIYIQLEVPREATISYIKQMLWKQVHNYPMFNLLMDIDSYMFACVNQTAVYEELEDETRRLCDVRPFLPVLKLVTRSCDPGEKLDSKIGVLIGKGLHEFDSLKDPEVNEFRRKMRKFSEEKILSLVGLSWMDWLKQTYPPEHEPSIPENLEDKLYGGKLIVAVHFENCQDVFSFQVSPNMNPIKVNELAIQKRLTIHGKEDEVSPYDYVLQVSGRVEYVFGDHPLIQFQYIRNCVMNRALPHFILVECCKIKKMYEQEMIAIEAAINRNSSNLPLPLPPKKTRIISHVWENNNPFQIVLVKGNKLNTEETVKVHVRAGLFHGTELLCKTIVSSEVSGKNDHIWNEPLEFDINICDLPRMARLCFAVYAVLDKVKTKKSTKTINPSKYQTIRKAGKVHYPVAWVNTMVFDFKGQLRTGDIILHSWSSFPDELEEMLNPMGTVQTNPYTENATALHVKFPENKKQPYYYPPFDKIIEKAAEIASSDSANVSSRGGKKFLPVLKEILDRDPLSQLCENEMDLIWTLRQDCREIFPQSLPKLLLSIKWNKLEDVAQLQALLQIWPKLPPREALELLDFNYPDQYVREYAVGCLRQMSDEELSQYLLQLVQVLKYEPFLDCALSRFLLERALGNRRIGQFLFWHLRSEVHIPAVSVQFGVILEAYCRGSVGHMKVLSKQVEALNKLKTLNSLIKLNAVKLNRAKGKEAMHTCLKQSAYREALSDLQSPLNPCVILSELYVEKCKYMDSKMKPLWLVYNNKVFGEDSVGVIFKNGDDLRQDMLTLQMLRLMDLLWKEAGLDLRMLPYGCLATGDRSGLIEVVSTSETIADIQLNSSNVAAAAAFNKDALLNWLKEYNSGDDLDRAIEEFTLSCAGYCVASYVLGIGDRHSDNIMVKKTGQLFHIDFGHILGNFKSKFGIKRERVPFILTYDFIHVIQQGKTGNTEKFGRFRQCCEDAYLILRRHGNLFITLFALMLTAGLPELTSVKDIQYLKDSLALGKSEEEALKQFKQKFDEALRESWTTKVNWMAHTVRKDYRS
# [3] = test system: Mus musculus; test: Toxicity in Swiss mouse implanted with Swiss mouse EAC cells assessed as body weight at 70 mg/kg, ip administered for 1 to 9 days measured on day 12 (reference value: 28.4 g); format: organism-based, Ehrlich; details: in vivo
# [4] = Anticancer activity against Swiss mouse EAC cells implanted in Swiss mouse assessed as tumor growth inhibition at 70 mg/kg, ip administered for 1 to 9 days measured on day 12 relative to control; format: functional; details: Ehrlich, read-out: TGI
# Method in brief: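 Swiss mice given 1 × 10^7 EAC cells i.p. on day 0, randomized next day (treated n=7, control n=10). Compound given i.p. days 1-9; saline control (0.2 ml i.p.), 5-fluorouracil 20 mg/kg i.p. reference. Sacrificed day 12; ascitic fluid collected; % TGI from total peritoneal tumor cell count versus control.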
# [5] = Cytotoxicity against human PC3 cells assessed as cell growth inhibition after 24 hrs by MTT assay; format: functional; details: PC-3, 24 h
# [6] = Downregulation of PI3Kbeta expression in human PC3 cells at 30 uM by Western blot analysis; format: functional, cell-based; details: PC-3
# Method in brief: (§1)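 MCF-7 or PC-3 cells (2 × 10^6) treated with compound, lysed (1 × 10^6 cells) in cold NP-40 buffer with protease inhibitors 30 min on ice, 12,000 g 10 min 4 °C. 50 µg protein per lane on SDS-PAGE, PVDF transfer, 5% milk block, primary antibody 2 h, HRP secondary 1 h, ECL on film; β-actin internal control.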
# [7] = test system: Mus musculus; test: Toxicity in Swiss mouse implanted with Swiss mouse EAC cells assessed as body weight at 70 mg/kg, ip administered for 1 to 9 days measured on day 5 (reference value: 26.2 g); format: organism-based, Ehrlich; details: in vivo
# [8] = test system: PC-3; test: Induction of apoptosis in human PC3 cells assessed as loss of mitochondrial membrane potential at 20 uM after 24 hrs by rhodamine-123-staining based FACS analysis (reference value: 5 % ); format: functional
# Method in brief: (§2)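 Cells (MCF-7 or PC-3) exposed to indicated concentrations for 24 h; rhodamine-123 (5 µM) added 1 h before end. Cells collected, PBS-washed; fluorescence of 10,000 events read in FL-1 by flow cytometry, loss of mitochondrial potential scored as decreased intensity.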
# [9] = Cytotoxicity against human PC3 cells assessed as cell growth inhibition after 6 hrs by MTT assay; format: functional; details: PC-3, 6 h
# [10] = test system: PC-3; test: Induction of cell cycle arrest in human PC3 cells assessed as accumulation at G2 phase at 10 uM after 24 hrs by propidium iodide-staining based FACS analysis (reference value: 17 %); format: functional
# Method in brief: (§3)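 MCF-7 or PC-3 cells treated at indicated concentrations for 24 h, pelleted, PBS-washed, fixed in ice-cold 70% ethanol overnight at 4 °C. RNase 0.2 mg/mL 1 h at 37 °C, propidium iodide 10 µg/mL 30 min dark. 10,000 events (FL2-A vs FL2-W) by flow cytometry; fractions in apoptosis/sub-G1, G1, S, G2-M.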
# [11] = Downregulation of PI3Kgamma expression in human PC3 cells at 30 uM by Western blot analysis; format: functional, cell-based; details: PC-3; method in brief: as §1
# [12] = test system: PC-3; test: Induction of cell cycle arrest in human PC3 cells assessed as accumulation at S phase at 20 uM after 24 hrs by propidium iodide-staining based FACS analysis (reference value: 44 %); format: functional; method in brief: as §3
# [13] = test system: PC-3; test: Induction of cell cycle arrest in human PC3 cells assessed as accumulation at S phase at 30 uM after 24 hrs by propidium iodide-staining based FACS analysis (reference value: 44 %); format: functional
# Method in brief: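 PC-3 cells exposed 24 h at indicated concentrations, pelleted, fixed overnight in ice-cold 70% ethanol at 4 °C, RNase 0.2 mg/mL at 37 °C 1 h, propidium iodide 10 µg/mL 30 min in dark; 10,000 events acquired (FL2-A vs FL2-W); DNA histograms modelled for apoptotic (sub-G1), G1, S and G2-M fractions.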
# [14] = test system: Mus musculus; test: Toxicity in Swiss mouse implanted with Swiss mouse EAC cells assessed as body weight at 25 mg/kg, ip administered for 1 to 9 days measured on day 12 (reference value: 28.4 g); format: organism-based, Ehrlich; details: in vivo
# [15] = test system: Mus musculus; test: Toxicity in Swiss mouse implanted with Swiss mouse EAT cells assessed as body weight at 25 mg/kg, ip administered for 1 to 9 days measured on day 9 (reference value: 22.8 g); format: organism-based; details: in vivo
# [16] = test system: MCF7; test: Induction of apoptosis in human MCF7 cells assessed as loss of mitochondrial membrane potential at 20 uM after 24 hrs by rhodamine-123-staining based FACS analysis (reference value: 7 % ); format: functional; method in brief: as §2
# [17] = test system: Mus musculus; test: Toxicity in Swiss mouse implanted with Swiss mouse EAT cells assessed as body weight at 25 mg/kg, ip administered for 1 to 9 days measured on day 13 (reference value: 24.1 g); format: organism-based; details: in vivo
# [18] = Anticancer activity against Swiss mouse EAT cells implanted in Swiss mouse assessed as tumor growth inhibition at 15 mg/kg, ip administered for 1 to 9 days measured on day 13 relative to control; format: functional; details: read-out: TGI
# Method in brief: (§4)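 Solid tumor: 1 × 10^7 EAC cells (harvested from 8-10 day ascitic Swiss mice) injected intramuscularly into right thigh of male Swiss mice, day 0; randomized next day (n=7 treated, 10 control). Dosing i.p. days 1-9; saline 0.2 ml control, 5-FU 22 mg/kg reference.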
# [19] = test system: MCF7; test: Induction of apoptosis in human MCF7 cells assessed as loss of mitochondrial membrane potential at 10 uM after 24 hrs by rhodamine-123-staining based FACS analysis (reference value: 7 % ); format: functional; method in brief: as §2
# [20] = test system: MCF7; test: Induction of cell cycle arrest in human MCF7 cells assessed as accumulation at S phase at 30 uM after 24 hrs by propidium iodide-staining based FACS analysis (reference value: 30 %); format: functional; method in brief: as §3
# [21] = Anticancer activity against Swiss mouse EAT cells implanted in Swiss mouse assessed as tumor growth inhibition at 25 mg/kg, ip administered for 1 to 9 days measured on day 13 relative to control; format: functional; details: read-out: TGI; method in brief: as §4
# [22] = test system: MCF7; test: Induction of cell cycle arrest in human MCF7 cells assessed as accumulation at G1 phase at 20 uM after 24 hrs by propidium iodide-staining based FACS analysis (reference value: 50 %); format: functional; method in brief: as §3
# [23] = test system: MCF7; test: Induction of cell cycle arrest in human MCF7 cells assessed as apoptotic cells at 30 uM after 24 hrs by propidium iodide-staining based FACS analysis (reference value: 8 %); format: functional; method in brief: as §3
# [24] = test system: MCF7; test: Induction of cell cycle arrest in human MCF7 cells assessed as apoptotic cells at 10 uM after 24 hrs by propidium iodide-staining based FACS analysis (reference value: 8 %); format: functional; method in brief: as §3
smiles,measurement,setting,value
N#CCc1ccc(Nc2ncnc3ccc(-c4cncc5ccccc45)cc23)cc1,Activity,[1],Non-Toxic
same,inhibition,[2],0%
same,Activity,[3],24.33 g
same,inhibition in vivo at 70 mg/kg,[4],25.8%
same,GI50,[5],28 µM
same,Activity,[6],42%
same,Activity,[7],23 g
same,Activity,[8],14%
same,GI50,[9],567 µM
same,Activity,[10],3%
same,Activity,[11],20%
same,Activity,[12],26%
same,Activity,[13],46%
N#CCc1ccc(Nc2ncnc3ccc(-c4ccc5[nH]ccc5c4)cc23)cc1,Activity,[14],23.8 g
same,Activity,[15],21 g
same,Activity,[16],15%
same,Activity,[17],21.81 g
same,inhibition in vivo at 15 mg/kg,[18],34.3%
same,Activity,[19],12%
same,Activity,[20],53%
same,inhibition in vivo at 25 mg/kg,[21],36.5%
same,Activity,[22],51%
same,Activity,[23],37%
same,Activity,[24],7%
